XBP1 UPR activ: activators of adaptive XBP1 UPR arm, primary screen, cell-based, CHO-XBP1 luciferase reporter, luminescence, uHTS | IRE1-XBP1 UPR activation; percent of tunicamycin response, DMSO as zero | AID 463104, 2010 | activation, % at 20 µM | 330,000 tested, 0.33% active;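 active means versus positive control, 20 µM dose yields 30% or more activation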
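incubation = overnight seeding at 37 °C, 6 h compound treatment at 37 °C | assay system = CHO-XBP1 cells stably carrying IRE1-XBP1-driven luciferase reporter | input = 1000 cells per well | detection = luciferase luminescence | dosing = single point, 20 µM final compound, 1% DMSO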
MC4R ag barr: MC4R agonists recruiting beta-arrestin, primary screen, cell-based, luminescence, agonist arm of biased-ligand search | U2OS MC4R beta-arrestin complementation; percent of melanotan II response, DMSO zero | Melanocortin receptor 4 (Homo sapiens), P32245 | 360,000 tested, 0.98% active | activation, % at 8.9 µM;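 active means activation above a per-plate cutoff, the mean activation of sample wells on that plate plus 3 SD, cut at about 8% in these data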
Target sequence (P32245 whole entry, looked up): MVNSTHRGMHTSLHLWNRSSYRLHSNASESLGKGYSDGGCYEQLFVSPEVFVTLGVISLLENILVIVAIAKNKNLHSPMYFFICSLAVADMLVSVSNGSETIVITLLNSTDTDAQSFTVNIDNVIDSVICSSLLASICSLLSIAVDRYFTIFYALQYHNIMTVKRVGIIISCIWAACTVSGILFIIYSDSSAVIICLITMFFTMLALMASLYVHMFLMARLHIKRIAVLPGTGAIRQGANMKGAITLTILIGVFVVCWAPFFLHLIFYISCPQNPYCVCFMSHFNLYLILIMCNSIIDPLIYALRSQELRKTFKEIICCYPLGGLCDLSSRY
CHOP UPR activ: activators of apoptotic CHOP UPR arm, primary screen, cell-based, CHO-CHOP luciferase reporter, luminescence, uHTS | 330,000 tested, 0.34% active | activation, % at 10 µM | UPR activation; percent of tunicamycin response over DMSO baseline | AID 449763, 2010;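 active means at 10 µM dose, activation of 40% or more, normalized to positive control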
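Dosing – one dose, 10 µM in 0.5% DMSO · System – CHO-CHOP cells, stable luciferase reporter of PERK-eIF2a-CHOP signalling · Input – 500 cells/well · Control set – tunicamycin 10 µg/mL final as positive, DMSO-only wells as negative · Timing – 6 h compound treatment, 37 °C · Measure – % activation vs tunicamycin · Technique – luminescence read with Steady-Glo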
MC4R antagonist: MC4R antagonists of cAMP signaling, primary screen, cell-based, TR-FRET, antagonist arm of biased-ligand search; 360,000 tested, 0.48% active; inhibition, % at 6.5 µM; MC4R-expressing cells, MTII-stimulated cAMP, LANCE TR-FRET;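 active means inhibition above its plate's cutoff, the mean of tested wells on that plate plus 3 SD, cut at about 29% in these data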
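System: U2OS-MC4R stable cell line; Technique: Eu-cAMP/anti-cAMP TR-FRET, emission 671 nm; Repeats: single well per compound; Also added: Melanotan II; Dosing: one concentration, 6.5 µM nominal; Schedule: 30-min compound, 1-h challenge, 1-h detection, room temperature.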
A1 inh: caspase 3/7 activation in MEF A1-2A-BIM cells, primary screen, A1 inhibitor project, cell-based, luminescence, HTS; caspase activation, % (no concentration beside the values); Caspase-Glo 3/7 luminescence, 3 h; percent of clofoctol response, vehicle zero; 330,000 tested, 0.066% active;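 active means over half of replicate activation scores above 10%, or exactly half above 10 with the replicate mean above 10; inconclusive means replicate mean below 10 yet half the replicates above 10; inactive means over half of replicates below 10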
Each line names hits and unclear results; the compound was inactive in the other large screens. A selection: hits, their analogues and other compounds. The true share with any hit is near 2%.

Oc1ccc(O)c2c1C1(Cl)C(Cl)=C(Cl)C2(Cl)C1(Cl)Cl	none (no result: XBP1 UPR activ, CHOP UPR activ, A1 inh)
CC1c2ccccc2-n2nncc2CN1C (stereo not given)	none (no result: XBP1 UPR activ, CHOP UPR activ, A1 inh)
O=C1NC(=O)C(=Cc2ccc(-c3ccc(S(=O)(=O)N4CCOCC4)cc3)o2)C(=O)N1	MC4R antagonist 36
NC(Cc1ccc(F)cc1)c1csc(Nc2ncccn2)n1 (stereo not given)	none (no result: XBP1 UPR activ, CHOP UPR activ, A1 inh)
CC1CCOC(=O)C=CC=CC(=O)OC2CC3OC4C5OC5(C)C(O)CC4(COC(=O)C1O)C2(C)C31CO1 (stereo not given)	none (no result: XBP1 UPR activ, CHOP UPR activ, A1 inh)
C[C@H]1CC[C@@H]2[C@@H](C)[C@H]3[C@H](C[C@H]4[C@@H]5CC=C6C[C@@H](O[C@@H]7O[C@H](CO)[C@H](O)[C@H](O[C@@H]8O[C@H](CO)[C@@H](O)[C@H](O)[C@H]8O)[C@H]7O[C@@H]7O[C@@H](C)[C@H](O)[C@@H](O)[C@H]7O)CC[C@]6(C)[C@H]5CC[C@]34C)N2C1	none
CNC(=O)Nc1ccc(C(=O)N/N=C\C23CC[C@@H](O)CC2(O)CC[C@@H]2[C@@H]3CCC3(C)C(C4=CC(=O)OC4)CCC23O)cc1 (stereo not given in full)	none
CC1(C(=O)O)CC12c1ccccc1-c1ccccc12 (stereo not given)	none (no result: XBP1 UPR activ, CHOP UPR activ, A1 inh)
CC(C)(C)n1cccc1/C=C1\C(=O)NC(=O)N(c2ccccc2)C1=O	none
C[C@]12CC[C@H](O)C[C@H]1CC[C@@H]1[C@@H]2CC[C@]2(C)[C@@H](C3=CC(=O)OC3)CC[C@]12O	MC4R ag barr 34, A1 inh inconclusive
COc1cc2c(cc1/C=C/[N+](=O)[O-])OCO2	none (no result: XBP1 UPR activ, CHOP UPR activ, A1 inh)
CC1(CCCc2ccc(N(CCCl)CCCl)cc2)NC(=O)NC1=O (stereo not given)	none (no result: XBP1 UPR activ, CHOP UPR activ, A1 inh)
CC(=O)O[C@H]1[C@H]2O[C@]23[C@@H]2CC[C@]4(O)C[C@@H](O)CC[C@]4(C)C2CC[C@]3(C)[C@H]1c1ccc(=O)oc1 (stereo not given in full)	MC4R ag barr 24
Cc1cc(C)cc(N2C(=O)NC(=O)/C(=C/c3cccn3-c3ccc(Cl)cc3)C2=O)c1	CHOP UPR activ 99
CC1=CC(C)CC(C)OC(=O)CC(c2ccc(O)cc2)NC(=O)C(Cc2c(Br)[nH]c3ccccc23)N(C)C(=O)C(C)NC(=O)C(C)C1 (stereo not given)	none (no result: XBP1 UPR activ, CHOP UPR activ, A1 inh)
C[C@@H]1O[C@@H](O[C@H]2C[C@@H](O)[C@]3(CO)[C@@H]4C(CC[C@]3(O)C2)[C@@]2(O)CC[C@H](C3COC(=O)C3)[C@@]2(C)C[C@H]4O)[C@H](O)[C@H](O)[C@H]1O (stereo not given in full)	MC4R ag barr 28
CC12CCC(O)CC1CCC1C2CCC2(C)C(C3=CC(=O)OC3)C(O)CC12O (stereo not given)	MC4R ag barr 13 (no result: XBP1 UPR activ, CHOP UPR activ, A1 inh)
CC1Oc2cc3c(-c4c(O)cc(O)c5c(O)c6c(cc45)OC(C)C(C)C6=O)c(O)cc(O)c3c(O)c2C(=O)C1C (stereo not given)	MC4R ag barr 9.7
Cc1nc2ccccn2c1P(=S)(c1ccccc1)c1ccccc1	none (no result: XBP1 UPR activ, CHOP UPR activ, A1 inh)
C[C@]12CC[C@H]3C(CCC4(O)CC(O)CC[C@]34C=O)C1=CC[C@H]2c1ccc(=O)oc1 (stereo not given in full)	MC4R ag barr 21
CC12CC[C@H]3[C@@H](CCC4(O)C[C@H](O)CCC34/C=N/NC(=O)Cc3ccccc3)C1(O)CCC2C1=CC(=O)OC1 (stereo not given in full)	none
C[C@]12CC[C@H](O)C[C@H]1CC[C@@H]1[C@@H]2C[C@@H](O)[C@]2(C)[C@@H](C3=CC(=O)OC3)CC[C@]12O	MC4R ag barr 24
CC(=O)OC1CC(OC2C(O)CC(OC3C(O)CC(OC4CCC5(C)C(CCC6C5CC(O)C5(C)C(C7=CC(=O)OC7)CCC65O)C4)OC3C)OC2C)OC(C)C1OC1OC(CO)C(O)C(O)C1O (stereo not given)	MC4R ag barr 24 (no result: XBP1 UPR activ, CHOP UPR activ, A1 inh)
C[C@H]1CCC/C=C/C2C[C@H](O)CC2[C@H](O)/C=C/C(=O)O1 (stereo not given in full)	CHOP UPR activ 107
COc1ccc(C2=CC(c3ccc4c(c3)OCO4)c3c(c4ccccc4oc3=O)O2)cc1OC (stereo not given)	none (no result: XBP1 UPR activ, CHOP UPR activ, A1 inh)
CC(=O)OC(C)(C)/C=C/C(=O)[C@](C)(O)C1[C@H](O)C[C@@]2(C)C3CC=C4C(C[C@H](O)C(=O)C4(C)C)[C@]3(C)C(=O)C[C@]12C (stereo not given in full)	A1 inh 21
CC1CCN(C(CC(=O)c2ccccc2)C(=O)c2ccccc2)CC1 (stereo not given)	none (no result: XBP1 UPR activ, CHOP UPR activ, A1 inh)
COc1cc(/C=C/[N+](=O)[O-])ccc1OC(=O)c1cccnc1	A1 inh 8.0
CC(C)(O)/C=C/C(=O)C(C)(O)C1C(O)CC2(C)C3CC=C4C(C=C(O)C(=O)C4(C)C)C3(C)C(=O)CC12C (stereo not given)	none (no result: XBP1 UPR activ, CHOP UPR activ, A1 inh)
Cc1ccsc1/C=C1\C(=O)NC(=S)N(C)C1=O	CHOP UPR activ 176
CC1=CC2OC3CC4OC(=O)C=CC=CC(=O)OCCC(C)C(O)C(=O)OCC2(CC1)C4(C)C31CO1 (stereo not given)	MC4R ag barr 8.9, MC4R antagonist 37 (no result: XBP1 UPR activ, CHOP UPR activ, A1 inh)
COC1C(O)C(C)OC(OC2CCC3(C)C(CCC4C3C(O)CC3(C)C(C5=CC(=O)OC5)CCC43O)C2)C1O (stereo not given)	MC4R ag barr 18 (no result: XBP1 UPR activ, CHOP UPR activ, A1 inh)
c1ccc(C(c2ccccc2)c2ccncc2)cc1	none (no result: XBP1 UPR activ, CHOP UPR activ, A1 inh)
CC12CCC(O)CC1CCC1C2CCC2(C)C(C3=CC(=O)OC3)CCC12O (stereo not given)	MC4R ag barr 28 (no result: XBP1 UPR activ, CHOP UPR activ, A1 inh)
COc1ccc(Oc2cc(NC(=O)c3nn(C)cc3[N+](=O)[O-])cc([N+](=O)[O-])c2)cc1	A1 inh 13
CC12CC[C@H]3[C@@H](CCC4(O)C[C@H](O)CCC34/C=N/NC(=O)c3ccccc3[N+](=O)[O-])C1(O)CCC2C1=CC(=O)OC1 (stereo not given in full)	none

Screens (PubChem)
